Test results: ChEMBL document CHEMBL4477278, “Synthesis and evaluation of 8-hydroxyquinolin derivatives substituted with (benzo[d][1,2]selenazol-3(2H)-one) as effective inhibitor of metal-induced Aβ aggregation and antioxidant” (Bioorg Med Chem, 2016)

Key:
[1] = Antioxidant activity assessed as glutathione peroxidase-like activity in phosphate buffer measured as initial rate for the reduction of […] by GSH at 80 uM in presence of NADPH by coupled reductase assay; format: functional
Procedure, shortened: (§1)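 Coupled reductase assay in 100 mM potassium phosphate pH 7.5 at 25 °C: 2 mM GSH, 1 mM EDTA, 1.3 U/mL glutathione reductase, 0.4 mM NADPH, 80 µM selenium compound. Reaction started with 1.6 mM peroxide. Initial rate is taken from NADPH oxidation at 340 nm over the first 5–10% of reaction (ε 6.22 mM⁻¹cm⁻¹). Triplicate, mean ± SD.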

[2] = Antioxidant activity assessed as glutathione peroxidase-like activity in phosphate buffer measured as initial rate for the reduction of cumene hydroperoxide by GSH at 80 uM in presence of NADPH by coupled reductase assay; format: functional; procedure, shortened: as §1
[3] = Antioxidant activity assessed as glutathione peroxidase-like activity in phosphate buffer measured as initial rate for the reduction of tert-butyl hydroperoxide by GSH at 80 uM in presence of NADPH by coupled reductase assay; format: functional; procedure, shortened: as §1
[4] = Antioxidant activity assessed as H2O2 scavenging at 10 uM measured after 200 to 220 mins in presence of GSH and NADPH; format: functional
Procedure, shortened: (§2)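 Kinetic peroxide removal in 100 mM phosphate buffer pH 7.5 at 25 °C with 1 mM EDTA, 0.25 mM GSH, 0.50 mM NADPH, 1.3 U/mL glutathione reductase, 0.20 mM peroxide and 10 µM catalyst. NADPH consumption followed over time. Means of three independent experiments.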

[5] = Antioxidant activity assessed as t-BuOOH scavenging at 10 uM measured after 300 mins in presence of GSH and NADPH; format: functional; procedure, shortened: as §2
[6] = Antioxidant activity assessed as Cum-OOH scavenging at 10 uM measured after 300 mins in presence of GSH and NADPH; format: functional; procedure, shortened: as §2
[7] = Antioxidant activity assessed as AAPH radical scavenging activity preincubated for 10 mins followed by AAPH challenge measured as trolox equivalents measured at every min for 120 mins by ORAC-FL assay; format: functional
Procedure, shortened: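 ORAC-FL: compound diluted in 75 mM phosphate buffer pH 7.4, premixed with fluorescein (70 nM final) for 10 min at 37 °C, then AAPH added. Fluorescence (ex 485, em 520 nm) read each minute for 120 min. Net AUC versus blank is converted to Trolox equivalents using a Trolox standard curve (10–100 µM). Triplicates, at least three independent runs.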

[8] = Inhibition of Cu2+ induced aggregation of recombinant human amyloid beta (1 to 42) at 50 uM after 24 hrs by thioflavin-T based fluorescence assay
Procedure, shortened: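 Aβ1–42 (stock in 1% ammonium hydroxide), 25 µM final, with or without CuSO4 (25 µM) and compound (50 µM) in HEPES pH 6.6 with NaCl, incubated 24 h at 37 °C. Samples then diluted tenfold into 50 mM glycine-NaOH pH 8.0 containing 5 µM thioflavin T for fluorescence read-out.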

[9] = Permeability of the compound at 100 ug/ml measured after 10 hrs by PAMPA-BBB assay; format: ADME; conditions: read-out: Peff
Procedure, shortened: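 PAMPA-BBB: filter coated with porcine brain lipid in dodecane (20 mg/mL). Compound is dissolved in DMSO (5 mg/mL) and diluted 50-fold in PBS/EtOH 7:3 to 100 µg/mL in donor wells, with PBS/EtOH acceptor. Plates stand 10 h at 25 °C, then acceptor concentration is read by UV at five wavelengths, four wells, at least three runs. Pe is calculated by formula; assay validated with 13 reference drugs.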

[10] = Metal chelating activity of the compound assessed as Cu2+ complex formation by measuring maximum absorption wave length at 50 uM measured after 30 mins by UV-Vis spectrometry (reference value: 301 nm); format: functional
Procedure, shortened: (§3)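 Compound (50 µM final) with or without metal salt (CuSO4, FeSO4, FeCl3 or ZnCl2, 50 µM final) in 20 mM HEPES, 150 mM NaCl, pH 7.4. After 30 min, UV-vis absorption spectra are recorded at room temperature.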

[11] = Metal chelating activity of the compound assessed as Zn2+ complex formation by measuring maximum absorption wave length at 50 uM measured after 30 mins by UV-Vis spectrometry (reference value: 301 nm); format: functional; procedure, shortened: as §3
[12] = Metal chelating activity of the compound assessed as Fe2+ complex formation by measuring maximum absorption wave length at 50 uM measured after 30 mins by UV-Vis spectrometry (reference value: 301 nm); format: functional; procedure, shortened: as §3
[13] = Metal chelating activity of the compound assessed as Fe3+ complex formation by measuring maximum absorption wave length at 50 uM measured after 30 mins by UV-Vis spectrometry (reference value: 301 nm); format: functional; procedure, shortened: as §3

Row | SMILES | Activity [1] [µM/min] | Activity [2] [µM/min] | Activity [3] [µM/min] | Activity [4] [%] | Activity [5] [%] | Activity [6] [%] | Activity (umolequiv/umol) [7] | inhibition [8] [%] | Papp at 10 h, 100 ug/ml [9] [×10⁻⁶ cm/s] | Activity [10] [nm] | Activity [11] [nm] | Activity [12] [nm] | Activity [13] [nm]
1 | O=c1c2c(F)cccc2[se]n1-c1ccc2cccc(O)c2n1 | 102 | 31.4 | 47.9 | 71 | 46 | 74 | 2.3 | 82 | 7.4 |  |  |  | 
2 | O=c1c2ccc(C(F)(F)F)cc2[se]n1-c1ccc2cccc(O)c2n1 | 64.2 | 16.1 | 10.6 |  |  |  |  |  |  |  |  |  | 
3 | O=c1c2cc(C(F)(F)F)ccc2[se]n1-c1ccc2cccc(O)c2n1 | 69.9 | 5.6 | 8 |  |  |  |  |  |  |  |  |  | 
4 | O=c1c2cc(O)ccc2[se]n1-c1ccc2cccc(O)c2n1 | 106 | 24.3 | 63.4 | 60 | 30 | 47 | 2.6 | 60 | 5.9 | 316 | 304 | 297 | 300
5 | O=c1c2c(C(F)(F)F)cccc2[se]n1-c1ccc2cccc(O)c2n1 | 161 | 31.7 | 62 | 68 | 67 | 77 | 0.2 | 79 | 10.1 |  |  |  | 
6 | Oc1c(I)cc(Cl)c2cccnc12 |  |  |  |  |  |  | 0.5 | 87 |  |  |  |  | 
7 | O=c1c2ccc(F)cc2[se]n1-c1ccc2cccc(O)c2n1 | 77.3 | 11.1 | 6.4 |  |  |  |  |  |  |  |  |  | 
8 | O=c1c2c(Cl)cccc2[se]n1-c1ccc2cccc(O)c2n1 | 155 | 35.1 | 52.1 | 65 | 38 | 68 | 0.9 |  | 7.8 |  |  |  | 
9 | O=c1c2cccc(F)c2[se]n1-c1ccc2cccc(O)c2n1 | 152 | 24.1 | 55.5 | 62 | 31 | 66 | 3.6 |  | 11.1 |  |  |  | 
10 | O=c1c2ccccc2[se]n1-c1ccc2cccc(O)c2n1 | 49.9 | 17.1 | 14 |  |  |  |  |  |  |  |  |  | 
11 | O=c1c2cccc(C(F)(F)F)c2[se]n1-c1ccc2cccc(O)c2n1 | 132 | 30 | 31.7 |  |  |  | 0.3 |  | 13.3 |  |  |  | 
12 | O=c1c2ccc(Cl)cc2[se]n1-c1ccc2cccc(O)c2n1 | 45 | 23.3 | 7.1 |  |  |  |  |  |  |  |  |  | 
13 | O=c1c2ccccc2[se]n1-c1ccccc1 | 113 | 22.6 | 47.6 |  |  |  |  |  |  |  |  |  | 
14 | O=c1c2cc(Cl)ccc2[se]n1-c1ccc2cccc(O)c2n1 | 45 | 23.9 | 6.9 |  |  |  |  |  |  |  |  |  | 
15 | O=c1c2cc(F)ccc2[se]n1-c1ccc2cccc(O)c2n1 | 64.3 | 15.9 | 20.4 |  |  |  |  |  |  |  |  |  | 
